TAG inh: triacylglycerol accumulation inhibition | H9c2 cells, Nile Red lipid (TAG) fluorescence; cells loaded with 200 µM oleic acid | inhibition, % at 12.5 µM | 230,000 compounds, 0.66% hits;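 active means pattern-corrected inhibition of lipid staining of at least 50% with the nuclear-stain viability signal not falling by more than 50%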;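 further: 0% = DMSO wells and 100% = triacsin C control wells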
Efflux pump inh: antifungal efflux pump inhibition, Nile Red retention; inhibition, % at 10 µM; AID 485275; S. cerevisiae Candida pump triplex; 330,000 compounds, 0.44% hits;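 active means plate passing quality check with inhibition over a set limit, or well fluorescence over plate mean plus 4 SD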;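 further: Nile Red retained in pooled yeast measured as flow cytometry median fluorescence; 0% = buffer negative control and 100% = Enniatin B positive control; higher means more Nile Red kept so more efflux inhibition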
Calb FLC: C. albicans growth modulation with fluconazole; C. albicans CaCi-2 + fluconazole, Alamar Blue growth, 48 h; growth inhibition, % (no concentration beside the values); 300,000 compounds, 0.57% hits; AID 1979;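 active means growth inhibition above about 58% in most replicates, limit read from the data, passing the limit was not always enough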;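 further: all wells also contain fluconazole at 8 µg/ml as a sub-toxic cotreatment; 0% = median of DMSO wells and 100% = median of geldanamycin control wells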
GalR3 antagonist: human GalR3 antagonism | O60755 | HEK293 GalR3-CNG cAMP membrane potential fluorescence; galR3 body fused to GalR1 C-terminus | inhibition, % at 3 µM | 360,000 compounds, 0.44% hits;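 active means inhibition above the screen-wide average plus 3 SD, cut at about 13% in these data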;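 further: forskolin and galanin both at EC90 stimulate the cells; cAMP rise reported by CNG channel membrane potential dye signal; 0% = forskolin plus galanin with DMSO and 100% = forskolin alone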
Target sequence (O60755 1-299 limits assumed): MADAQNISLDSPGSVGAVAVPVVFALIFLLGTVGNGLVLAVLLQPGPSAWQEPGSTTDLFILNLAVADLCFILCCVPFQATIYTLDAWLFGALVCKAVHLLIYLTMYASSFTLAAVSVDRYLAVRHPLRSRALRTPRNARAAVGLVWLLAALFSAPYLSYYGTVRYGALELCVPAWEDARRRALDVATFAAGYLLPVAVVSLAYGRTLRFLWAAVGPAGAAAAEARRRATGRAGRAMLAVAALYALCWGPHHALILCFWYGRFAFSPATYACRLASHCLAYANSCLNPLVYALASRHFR
MC4R barr agon: agonists of human melanocortin 4 receptor (MC4R) beta-arrestin; 360,000 compounds, 0.98% hits; P32245; U2OS MC4R beta-arrestin complementation, luminescence; percent of melanotan II response, DMSO zero; AID 540308; activation, % at 8.9 µM;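 active means activation above a per-plate cutoff, the mean activation of sample wells on that plate plus 3 SD, cut at about 8% in these data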
Target sequence (P32245 whole entry, looked up): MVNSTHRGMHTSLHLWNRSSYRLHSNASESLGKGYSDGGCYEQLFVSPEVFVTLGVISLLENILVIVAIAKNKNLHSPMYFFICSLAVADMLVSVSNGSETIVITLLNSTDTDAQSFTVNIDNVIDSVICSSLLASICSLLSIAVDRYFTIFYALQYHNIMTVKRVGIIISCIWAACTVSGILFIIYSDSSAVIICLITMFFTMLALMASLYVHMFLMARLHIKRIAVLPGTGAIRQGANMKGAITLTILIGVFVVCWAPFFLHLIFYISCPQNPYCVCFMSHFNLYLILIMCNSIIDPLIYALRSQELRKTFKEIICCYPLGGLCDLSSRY
MC4R antag cAMP: blocks human MC4R cAMP signaling; 360,000 compounds, 0.48% hits; P32245; inhibition, % at 6.5 µM; MC4R-expressing cells, MTII-stimulated cAMP, LANCE TR-FRET;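 active means inhibition above its plate's cutoff, the mean of tested wells on that plate plus 3 SD, cut at about 29% in these data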;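 further: 0% = Melanotan II alone and 100% = Melanotan II plus saturating MCL0020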
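material = U2OS cells stably expressing human melanocortin 4 receptor (MC4R) | also added = Melanotan II challenge | dosing = single nominal compound dose of 6.5 µM | detection = TR-FRET with Eu-cAMP and labeled anti-cAMP, 671 nm | replication = singlicate | timing = compound 30 min, challenge 1 h, detection 1 h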
MC4R barr ag: human MC4R beta-arrestin agonism confirmation; 2,400 compounds, 31% hits; U2OS MC4R beta-arrestin recruitment, luminescence; scaled DMSO 0%, Melanotan II 100%; activation, % at 8.9 µM; shares compounds with MC4R barr agon;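 active means mean activation across replicates above the hit cutoff set in the earlier primary screen, cut at about 8% in these data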
MOR DOR agonist: activates mu-delta opioid heterodimer, MC4R agonist counter-screen; shares compounds with MC4R barr agon; activation, % at 9.2 µM; 2,400 compounds, 5.8% hits; U2OS PathHunter beta-arrestin, beta-gal luminescence; percent of deltorphin B response, DMSO zero;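 active means mean activation across replicates exceeds the hit threshold derived in the earlier primary screen, cut at about 18% in these data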;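 further: 100% = deltorphin B at 0.9 µM final and 0% = DMSO alone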
An asterisk follows results filed as active; / = not tested or not shown. A selection: hits, their analogues and other compounds. The true share with any hit is near 2.9%.

SMILES	TAG inh	Efflux pump inh	Calb FLC	GalR3 antagonist	MC4R barr agon	MC4R antag cAMP	MC4R barr ag	MOR DOR agonist
O=C(CSc1nc2cc3ccccc3cc2[nH]1)Nc1ccc(F)cc1	/	0	-19	-6	9.6*	-7	2	6
O=C1NC(Cc2ccc(O)cc2)c2nc3ccc(F)cc3c(=O)n2-c2ncccc21 (stereo not given)	4	/	/	-7	-1	5	/	/
CC(C)N(C)c1ncnc2c1ncn2[C@H]1CN(Cc2ccc(Cl)cc2)C[C@@H](CO)O1	7	/	/	-8	0	8	/	/
COc1cc(C(=O)NC(=S)Nc2ccc(NC(=O)c3ccco3)cc2)cc(OC)c1OC	/	0	11	6	11*	-2	0	4
CCOC(=O)[C@]12CCC=C1N(Cc1ccc(Cl)cc1Cl)C(=O)[C@H](CC(=O)N1CCN(C(=O)c3ccco3)CC1)C2	/	/	/	-4	/	/	/	/
CCc1ccc(N2CC(C(=O)N3CCN(c4ccc([N+](=O)[O-])cc4)CC3)CC2=O)cc1 (stereo not given)	-11	/	/	-7	-1	-1	/	/
CCN(c1ccc(OC)cc1)S(=O)(=O)c1nnc(NC(=O)C(C)C)s1	/	0	-1	-9	1	-7	/	/
Cc1ccc(S(=O)(=O)N2CCN(CCNC(=O)C(=O)Nc3ccc(F)cc3)CC2)cc1	/	0	-17	9	14*	24	0	6
N#Cc1sc2nc(-c3cccs3)cc(-c3ccc(F)cc3)c2c1N	/	0	4	-11	35*	26	19*	6
Nc1ccn([C@@H]2O[C@H](C(=O)N[C@H](Cc3ccccc3)C(=O)N3CCN(CC(=O)N4CCCC4)CC3)[C@@H](O)[C@H]2O)c(=O)n1	/	/	/	-7	/	/	/	/
COCc1nnc(NC(=O)COc2ccc3c(c2)OCO3)s1	/	0	10	-11	2	9	/	/
COc1cc(/C=N/NC(=O)c2ccccn2)ccc1OC(=O)c1ccccc1Br	-8	0	23	-3	12*	-2	5	1
Cc1ccc(-c2nn(-c3ccccc3)cc2/C=C/C(=O)Nc2nccs2)cc1	/	0	-3	-3	19*	-5	8	4
O=C1CSCc2nc3ccccc3n21	-17	/	/	-8	1	4	/	/
C=CCOC(=O)Nc1nc(CCNC(=O)OC(C)(C)C)c(C(=O)OC)s1	/	/	/	-6	/	/	/	/
CN(c1cccnc1)c1ccc(NC(=O)Cc2c[nH]c3ccccc23)cc1-c1ccc(C(C)(C)C)cc1	/	/	/	-4	/	/	/	/
O=c1[nH]c(=S)[nH]c2c1C(c1ccc(F)cc1)OC(CCC(F)(F)F)C2 (stereo not given)	/	/	/	-1	/	/	/	/
CCCc1cc(=O)oc2c(C)c3occ(C)c3cc12	/	0	-21	-1	18*	4	1	4
CSc1cc(-c2ccccc2)[nH]c(=O)c1C#N	/	0	7	-2	0	3	/	/
CSc1ccc(CN2CCc3c([nH]c4ccccc34)C2)cc1	-7	0	-20	-2	11*	1	3	8
O=C(Nc1cccc(C(F)(F)F)c1)c1cc(-c2ccc(F)cc2)on1	-2	0	-9	-4	16*	5	6	4
Cc1ccc2sc(N(CCCN(C)C)C(=O)CN3C(=O)c4ccccc4C3=O)nc2c1C	7	0	-3	-5	18*	-3	19*	9
COc1ccc(NC(=O)COC(=O)c2cc(C)oc2C)c([N+](=O)[O-])c1	-1	0	/	-6	23*	8	3	11
COc1ccc(N(C)S(=O)(=O)c2cccc(C(=O)OCC(=O)N(C)c3ccccc3)c2)cc1	-18	0	/	-7	-2	12	/	/
C[C@H](O)[C@@H]1CN2CCc3ccc(-c4ccc5c(c4)OCO5)cc3[C@@H]2C[C@@H]1N(C)C(=O)NC1CCCCC1	/	/	/	-8	/	/	/	/
SMILES	TAG inh	Efflux pump inh	Calb FLC	GalR3 antagonist	MC4R barr agon	MC4R antag cAMP	MC4R barr ag	MOR DOR agonist
COc1ccc(N2CCN(C(=O)COC(=O)CC(NC(N)=O)c3ccc(Cl)cc3)CC2)cc1 (stereo not given)	-9	/	/	-8	-1	2	/	/
COc1ccc(-c2ccc(-c3noc(-c4cccs4)n3)c(OC)n2)cc1	-12	0	-2	-2	17*	-1	5	1
CCOC(=O)Cc1ccc(Nc2nc(NCc3cccs3)nc3ccsc23)cc1	5	/	/	-5	15*	-3	-4	5
CCOCCCNC(=O)N1CCOCC1	-10	0	-8	-3	0	-2	/	/
Cc1ccccc1-c1cnc(C(O)c2c(C)cccc2C)[nH]1 (stereo not given)	-12	/	/	2	1	2	/	/
O=C(CCCCCn1c(=S)[nH]c2ccc(N3CCOCC3)cc2c1=O)NCc1ccccc1	/	0	-4	0	12*	23	7	3
Cc1cccc(N(C(=O)C(F)(F)F)C(C(=O)NC2CCCCC2)c2cccs2)c1 (stereo not given)	/	0	-9	-6	20*	14	7	10
Cc1cc(C)c(S(=O)(=O)N(C)CC(=O)NCc2ccccn2)c(C)c1	/	0	22	-7	0	1	/	/
Cc1ccc(OCC(=O)Nc2cccc(-c3nnc(-c4ccccc4)o3)c2)c(C)c1	32	0	-19	-3	35*	8	8	4
Cc1ccc2nc3n(c(=O)c2c1)-c1ncccc1C(=O)NC3Cc1ccc(O)cc1 (stereo not given)	0	/	/	-5	-1	5	/	/
Cc1ccc(C(=O)NC(=S)NNC(=O)c2ccc([N+](=O)[O-])cc2)cc1	4	0	2	-9	1	-3	/	/
Cc1ccccc1-c1nc(CSc2nc3c(c(=O)[nH]2)CCC3)c(C)o1	3	0	-14	-1	1	-7	/	/
O=C(O)CN1C(=O)/C(=C\c2cc(Br)ccc2OCc2ccc(Cl)cc2Cl)SC1=S	/	0	20	/	11*	11	8	1
COc1cc2nc(SCc3ccc(C(F)(F)F)cc3)n(Cc3cccs3)c(=N)c2cc1OC	/	0	-8	0	14*	13	6	4
CC(C)(C)c1ccc(C(=O)N2CCC2(C)C(=O)Nc2cnc3ccccc3c2)cc1 (stereo not given)	-7	/	/	3	0	8	/	/
Cc1ccc([N+](=O)[O-])cc1-c1ccc(/C=N/NC(=O)c2cc3c(ccc4ccccc43)o2)o1	/	0	1	-1	2	-4	/	/
O=C(NCc1ccccc1)N1CCN(c2ccc(Cl)c(Cl)c2)CC1	-17	0	6	-6	22*	2	1	5
COc1ccc(NC(=O)Cn2cnc3c(cnn3-c3ccc(C)c(C)c3)c2=O)c(OC)c1	/	0	-1	-5	12*	0	15*	7

From PubChem BioAssay
